This passage reports inhibition, Activity and IC50 results from ChEMBL document CHEMBL5108041, “Identification and validation of novel microtubule suppressors with an imidazopyridine scaffold through structure-based virtual screening and docking” (RSC Med Chem, 2022).

Active and inactive are the calls of the source. The calls are words filed in the database; no cut-off is given here.

In data set [1] the test system is A549. Put plainly: Antiproliferative activity against human A549 cells assessed as cell growth inhibition at 10 uM incubated for 48 hr by MTT assay. Format: functional. The essentials: (§1)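 Cells in RPMI with 10% FBS, 1% pen/strep at 37 °C, 5% CO2. […] MTT 0.5 mg ml⁻¹ for 2 h, formazan dissolved in DMSO, A570; viability = OD treated/OD control × 100. Triplicate.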
A general note: Formazan colour is commonly taken as a measure of viable cells.

Data set [2] can be described thus: Antiproliferative activity against human F180 cells assessed as cell growth inhibition at 10 uM incubated for 48 hr by MTT assay. Format: toxicity, cell-based. Conditions: f180, 48 h. The essentials: as §1
For data set [3], the system named is MDA-MB-231. Put plainly: Antiproliferative activity against human MDA-MB-231 cells assessed as cell growth inhibition incubated for 48 hr by MTT assay. Format: functional, cell-based. The essentials:
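MTT titration: cells seeded 1×10^4/well for 24 h, then treated 48 h at 37 °C, 5% CO2 with 2.5, 5, 10, 20 μM. MTT 0.5 mg ml⁻¹ for 2 h, formazan in DMSO read at 570 nm; viability relative to 0.1% DMSO control. IC50 is the mean of three replicate experiments ± SD.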

The subject of data set [4] is MCF7. Put plainly: Antiproliferative activity against human MCF7 cells assessed as cell growth inhibition incubated for 48 hr by MTT assay. Conditions: MCF7, 48 h.
Data set [5] deals with MDA-MB-231. Put plainly: Antiproliferative activity against human MDA-MB-231 cells assessed as cell growth inhibition at 10 uM incubated for 48 hr by MTT assay. It is filed as functional. In short, it runs like this:
as §1

Data set [6] deals with MCF7. Put plainly: Antiproliferative activity against human MCF7 cells assessed as cell growth inhibition at 10 uM incubated for 48 hr by MTT assay. Format: functional. The essentials:
as §1

For data set [7], the system named is A549. Put plainly: Antiproliferative activity against human A549 cells assessed as cell growth inhibition incubated for 48 hr by MTT assay. Conditions: A549, 48 h.
Data set [8] deals with T1, Tubulin (Sus scrofa) (UniProt P02554+P02550). Put plainly: Inhibition of porcine Tubulin polymerization assessed as decrease in AUC by measuring fluorescence at 15 uM incubated for 1 hr by fluorescence microscopy. Format: protein assay. The essentials: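 Porcine tubulin at 2 mg ml⁻¹ in 80 mM PIPES, 2 mM MgCl₂, 0.5 mM EGTA pH 6.9, with 10 μM fluorescent reporter, 1 mM GTP and 15% glycerol, in a pre-warmed plate. […] Fluorescence (ex 360, em 450 nm) read once per min for 60 min at 37 °C. Area under the curve scored against the untreated control, taken as 100%.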

The subject of data set [9] is MCF7. Put plainly: Induction of apoptosis in human MCF7 cells assessed as Bax level at 6 uM incubated for 24 hrs by ELISA. Format: functional. The essentials: (§2)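 MCF-7 in RPMI1640 with 10% FBS, exposed to 6 μM for 24 h, lysed in cell extraction buffer, lysate diluted in standard diluent; Bax (pg ml⁻¹) and Bcl2 (ng ml⁻¹) measured by ELISA. Mean of three replicates ± SD.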
For orientation: An ELISA detects its analyte on a solid surface through an enzyme-linked reagent.

Data set [10] concerns MCF7. Put plainly: Cell cycle arrest in human MCF7 assessed as accumulation at G1 phase at 6 uM incubated for 24 hrs by propidium iodide staining flow cytometry. Format: functional. The essentials: (§3)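 MCF-7 cells exposed to 6 μM for 24 h, DMSO vehicle control. Cells harvested, fixed in 70% ethanol on ice 15 min, then stained 1 h at room temperature with PI solution containing 0.1 mg mL⁻¹ RNaseA and 0.05% Triton X-100. DNA content read by flow cytometry; percentage of cells in each phase.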

The subject of data set [11] is MCF7. Put plainly: Cell cycle arrest in human MCF7 assessed as accumulation at G2/M phase at 6 uM incubated for 24 hrs by propidium iodide staining flow cytometry. It is filed as functional. In short, it runs like this:
as §3
(A flow cytometer gives signals particle by particle.)

The test system of data set [12] is MCF7. Put plainly: Cell cycle arrest in human MCF7 assessed as accumulation at pre G phase at 6 uM incubated for 24 hrs by propidium iodide staining flow cytometry. Format: functional. In short, it runs like this:
as §3

The test system of data set [13] is MCF7. Put plainly: Cell cycle arrest in human MCF7 assessed as accumulation at S phase at 6 uM incubated for 24 hrs by propidium iodide staining flow cytometry. Format: functional. The essentials:
as §3

In data set [14] the test system is MCF7. Put plainly: Induction of apoptosis in human MCF7 cells assessed as necrotic cells at 6 uM incubated for 24 hrs by Annexin V-FITC/propidium iodide staining based flow cytometry (reference value: 0.76 %). Format: functional.
Data set [15] has as its system MCF7. Put plainly: Induction of apoptosis in human MCF7 cells assessed as late apoptotic cells at 6 uM incubated for 24 hrs by Annexin V-FITC/propidium iodide staining based flow cytometry (reference value: 0.17 %). Format: functional.
The test system of data set [16] is MCF7. Put plainly: Induction of apoptosis in human MCF7 cells assessed as early apoptotic cells at 6 uM incubated for 24 hrs by Annexin V-FITC/propidium iodide staining based flow cytometry (reference value: 0.55 %). It is filed as functional.
In data set [17] the test system is MCF7. Put plainly: Induction of apoptosis in human MCF7 cells assessed as Caspase-9 level at 6 uM incubated for 24 hrs by ELISA. It is filed as functional. The essentials: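 MCF-7 cells incubated with or without 6 μM for 24 h, washed in PBS, lysed; caspase-9 in lysates quantified by ELISA kit (ng ml⁻¹). Mean of three replicates ± SD.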
Data set [18] concerns MCF7. Put plainly: Induction of apoptosis in human MCF7 cells assessed as Bcl-2 level at 6 uM incubated for 24 hrs by ELISA. It is filed as functional. In short, it runs like this: as §2
The target in data set [19] is T1, Tubulin (Sus scrofa). Put plainly: Inhibition of porcine Tubulin polymerization assessed as increase in AUC by measuring fluorescence at 15 uM incubated for 1 hr by fluorescence microscopy. It is filed as protein assay.
The target of data set [20] is T2, Tubulin (Homo sapiens) (UniProt P68371+Q9H4B7+P0DPH7+P68366+Q13509+Q71U36+P04350+Q3ZCM7+P07437+P68363+Q9BQE3+Q6PEY2+Q13885+Q9BVA1+Q9BUF5). Put plainly: Inhibition of tubulin polymerization in human A549 cells assessed as inhibition of microtubule spindle formation with irregular morphology at 9 uM incubated for 24 hrs by immunofluorescence assay. It is filed as cell-based. The essentials: (§4)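 Fixed in 3.7% paraformaldehyde, permeabilised with 0.1% Triton X-100, blocked with 1% BSA 1 h, anti-β-tubulin mouse mAb overnight at 4 °C, Alexa Fluor 488 secondary, DAPI; fluorescence microscopy.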

Another data set has as its target Tubulin. Put plainly: Inhibition of tubulin polymerization in human MCF7 cells by ELISA. It is filed as cell-based.
The target in data set [21] is T2, Tubulin (Homo sapiens). Put plainly: Inhibition of tubulin polymerization in human A549 cells assessed as inhibition of microtubule spindle formation with irregular morphology at 13 uM incubated for 24 hrs by immunofluorescence assay. Format: cell-based. In short, it runs like this: as §4
[22] abbreviates: Homo sapiens, MDA-MB-231, 48 h, read-out: IC50.

T1 sequence (P02550 whole entry, looked up): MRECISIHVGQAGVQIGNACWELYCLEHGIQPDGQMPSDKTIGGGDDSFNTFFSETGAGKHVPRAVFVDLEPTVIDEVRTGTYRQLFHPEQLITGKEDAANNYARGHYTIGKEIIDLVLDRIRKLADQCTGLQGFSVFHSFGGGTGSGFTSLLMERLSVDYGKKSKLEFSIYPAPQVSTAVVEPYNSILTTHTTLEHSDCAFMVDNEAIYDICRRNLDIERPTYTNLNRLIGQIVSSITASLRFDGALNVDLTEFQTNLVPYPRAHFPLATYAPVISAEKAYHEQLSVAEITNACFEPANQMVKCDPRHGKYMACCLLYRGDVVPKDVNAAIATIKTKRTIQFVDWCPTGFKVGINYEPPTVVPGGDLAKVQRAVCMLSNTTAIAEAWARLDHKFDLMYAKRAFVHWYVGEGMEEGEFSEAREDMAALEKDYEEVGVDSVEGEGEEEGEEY
T1 sequence (P02554 whole entry, looked up): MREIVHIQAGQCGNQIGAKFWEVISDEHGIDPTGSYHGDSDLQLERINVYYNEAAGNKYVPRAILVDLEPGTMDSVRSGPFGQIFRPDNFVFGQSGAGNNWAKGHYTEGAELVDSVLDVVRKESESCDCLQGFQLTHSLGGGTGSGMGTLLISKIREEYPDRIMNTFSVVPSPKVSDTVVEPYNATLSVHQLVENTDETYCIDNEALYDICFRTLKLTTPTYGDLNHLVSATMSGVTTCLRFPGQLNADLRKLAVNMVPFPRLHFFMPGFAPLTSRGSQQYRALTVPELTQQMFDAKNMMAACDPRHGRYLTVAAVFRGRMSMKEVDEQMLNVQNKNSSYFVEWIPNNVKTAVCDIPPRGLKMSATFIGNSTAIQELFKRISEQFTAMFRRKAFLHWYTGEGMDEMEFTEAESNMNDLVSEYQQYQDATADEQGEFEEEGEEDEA

On to `CCOc1ccc(C2C3=C(CCCC3=O)Nc3c2c(C)nn3-c2nc(C)cc(C)n2)cc1OC` (stereo not given), for which the inhibition at 10 µM in the data set with A549 [1], with MDA-MB-231 [5] and with MCF7 [6] was 40% in each case. Also, the Activity result in [2] is on record as “Toxic”. For the same compound, the IC50 with MDA-MB-231 [3] (setting [22]) was over 23 µM; in the data set with MCF7 [4] it was 23.2 µM; in the data set on A549 [7], over 20 µM.
On to `COc1ccc(C2CC(O)=Nc3c2ncn3-c2cccc(C(F)(F)F)c2)cc1O` (stereo not given), for which the inhibition result on Tubulin (Sus scrofa) [8] is “Active”. Further, the Activity with MCF7 [9] was 207.6 pg/mL; with MCF7 [10], 53.91%; in the data set with MCF7 [11], 3.38%; in data set [2], “Toxic”; in the data set on MCF7 [12] it was 1.48%; in the data set with MCF7 [13], 42.71%. In addition, the Activity in the data set with MCF7 [14] turned out to be 7.11%; in the data set with MCF7 [15], 14.29%; in the data set with MCF7 [16] it was 5.96%; in the data set with MCF7 [17], 13.7 ng/mL; in the data set on MCF7 [18], 2.1 ng/mL. Also, the inhibition at 10 µM in the data set with A549 [1] amounted to 40%; in the data set on MDA-MB-231 [5], 60%; in the data set on MCF7 [6], 50%.
In the case of `COc1ccc(C(=O)c2cn(CC(=O)Nc3ccc(F)cc3)c3cc(OC)c(OC)cc3c2=O)cc1`, the inhibition at 10 µM with A549 [1], in the data set on MDA-MB-231 [5] and in the data set with MCF7 [6] was 50% throughout. The inhibition entry at Tubulin (Sus scrofa) [19] and on Tubulin (Homo sapiens) [20] was “Active” throughout. Moreover, the Activity entry in data set [2] is “Toxic”. The IC50 in the data set on MDA-MB-231 [3] (setting [22]) is 19.5 µM; with MCF7 [4], 11 µM; against Tubulin, 12.8 µM; with A549 [7], 9.4 µM.
As to `COc1cc2c(=O)c(C(=O)c3ccc(F)cc3)cn(CC(=O)Nc3ccc(F)c(F)c3)c2cc1OC`, the inhibition at 10 µM in the data set with A549 [1] came to 20%; in the data set on MDA-MB-231 [5], 80%; in the data set on MCF7 [6], 50%. Also, the inhibition entry at Tubulin (Sus scrofa) [19] and on Tubulin (Homo sapiens) [21] was “Active” in each case. Besides, the Activity result in data set [2] is “Toxic”. Also, the 50% inhibitory concentration (IC50) in the data set on MDA-MB-231 [3] (time 48 hrs) was found to be 14.1 µM; in the data set with MCF7 [4], 12 µM; against Tubulin it was 13.1 µM; with A549 [7], 13.2 µM.
Turning to `CC(=O)O[C@H]1C(=O)[C@@]2(C)[C@H]([C@H](OC(=O)c3ccccc3)[C@]3(O)C[C@H](OC(=O)[C@H](O)[C@@H](NC(=O)c4ccccc4)c4ccccc4)C(C)=C1C3(C)C)[C@]1(OC(C)=O)CO[C@@H]1C[C@@H]2O` [PACLITAXEL], the 50% inhibitory concentration (IC50) stood at 0.0193 µM with MDA-MB-231 [3] (setting [22]), 0.0061 µM in the data set on MCF7 [4] and 0.015 µM with A549 [7].

A word on the inhibition: it is how much of the control response was suppressed. A word on the IC50: it is the concentration at which inhibition is half-maximal.
